Screening data deposited in PubChem BioAssay by several laboratories.
NR2E3 ag-1 – activates human NR2E3 receptor; Q9Y5X4; CHO-S Gal4-NCOR/VP16-NR2E3 two-hybrid, luciferase; inhibition of corepressor binding, % at 3.98 µM; 360,000 compounds, 0.35% hits; AID 602229;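 active = inhibition above the mean of all tested compounds plus 3 SD, cut at about 70% in these data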;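 note: 0% = DMSO with NR2E3 transfected cells and 100% = cells lacking NR2E3 construct; higher means lower luciferase signal from less NR2E3 corepressor binding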
ADAM10 inh – inhibitors of human ADAM10 | inhibition, % at 7 µM | 370,000 compounds, 0.62% hits | O14672 | recombinant ADAM10, EDANS/DABCYL FRET peptide cleavage, 3 h;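 active = inhibition above a per-campaign cutoff equal to the mean of compounds falling between control-based bounds plus 3 SD, cut at about 20% in these data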;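 note: 0% = DMSO wells while the 100% control is not disclosed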
KLK7 zymogen act – activates the human kallikrein-7 zymogen. P49862. purified proKLK7, EDANS-DABCYL substrate fluorescence; 100% is mature enzyme control, 0% vehicle. activation, % at 7 µM. 370,000 compounds, 0.9% hits. AID 652039;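 active = activation above the mean of all tested compounds plus 3 SD, computed per campaign excluding outliers beyond control limits, cut at about 13% in these data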
ADAM17 inh – inhibitors of human ADAM17. P78536. recombinant ADAM17, EDANS/DABCYL FRET peptide cleavage. inhibition, % at 6.95 µM. 370,000 compounds, 0.83% hits;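 active = inhibition above the mean of compounds lying between control limits plus 3 SD, set per campaign, cut at about 8.5% in these data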;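 note: 0% = DMSO-only wells as the low control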
Target sequence (P78536 215-824 limits assumed): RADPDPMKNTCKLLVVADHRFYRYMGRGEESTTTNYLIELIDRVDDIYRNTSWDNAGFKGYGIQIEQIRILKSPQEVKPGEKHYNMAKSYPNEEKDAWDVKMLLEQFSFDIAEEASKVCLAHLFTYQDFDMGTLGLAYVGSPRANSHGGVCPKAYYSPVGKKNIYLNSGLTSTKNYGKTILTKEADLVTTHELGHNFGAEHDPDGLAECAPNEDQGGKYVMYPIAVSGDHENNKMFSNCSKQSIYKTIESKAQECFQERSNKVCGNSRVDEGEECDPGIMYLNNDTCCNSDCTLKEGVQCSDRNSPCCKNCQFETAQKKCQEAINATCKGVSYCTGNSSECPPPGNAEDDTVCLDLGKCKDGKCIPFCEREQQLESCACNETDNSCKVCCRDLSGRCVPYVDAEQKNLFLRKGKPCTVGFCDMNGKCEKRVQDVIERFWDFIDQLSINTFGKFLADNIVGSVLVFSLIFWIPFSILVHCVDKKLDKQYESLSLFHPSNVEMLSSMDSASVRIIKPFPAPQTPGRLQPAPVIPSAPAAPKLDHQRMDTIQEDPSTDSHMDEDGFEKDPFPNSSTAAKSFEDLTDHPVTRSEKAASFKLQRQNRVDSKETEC
NR2E3 ag-2 – NR2E3 (human) agonism. AID 2300. 320,000 compounds, 0.12% hits. GST-NR2E3/biotin-RetCOR TR-FRET, 1536-well. inhibition of corepressor binding, % at 4.78 µM;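 active = percent inhibition above the cutoff of mean plus 3 SD of all tested compounds, set per screening campaign, cut at about 20% in these data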;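 note: 0% = DMSO wells and 100% = biotin wells as full block of FRET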
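Material – GST-tagged NR2E3 plus biotinylated RetCOR corepressor · Quantity – NR2E3 fusion 1.35 nM · Times – 5 h incubation at 4 °C · Medium – pH 7.5 Tris-based buffer · Technique – TR-FRET, Eu(K)-anti-GST donor, streptavidin-D2 acceptor, ex 340, em 617/671 nm · Benchmarks – high control biotin, low control 0.6% DMSO · Format – 1536-well plates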
GASC-1 inh – human JMJD2C demethylase inhibition. GST-JMJD2C(1-420) H3K9me3 demethylation, DELFIA europium. inhibition, % at 2.35 µM. 330,000 compounds, 0.069% hits;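 active = more than half of a compound's replicate wells show inhibition beyond 50%, single wells judged on their own value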;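 note: signal counts dimethyl H3K9 product captured on neutravidin plate; 0% = median of DMSO wells and 100% = 0.3 times that DMSO median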
ADAM10 confirm – human ADAM10 inhibition, confirmation; 2,100 compounds, 1% hits; shares compounds with ADAM10 inh; AID 743208; inhibition, % at 6.95 µM; ADAM10 QFRET peptide cleavage, EDANS fluorescence;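 active = inhibition above about 20% chosen separately for each screening run, limit read from the data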;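 note: 0% = DMSO wells and 100% = marimastat wells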
ADAM17 ctr – inhibits human ADAM17 in ADAM10 exosite counter-screen | shares compounds with ADAM10 inh | ADAM17 QFRET peptide cleavage, EDANS fluorescence | inhibition, % at 6.95 µM | 2,100 compounds, 0.5% hits | AID 743214;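 active = mean triplicate inhibition above the solvent-only control wells' mean plus 3 SD, cut at about 12% in these data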;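 note: 0% = DMSO wells and 100% = marimastat wells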
ADAM10 counter – counter-screen for ADAM17 exosite inhibitors: inhibitors of human ADAM10; recombinant ADAM10, EDANS/DABCYL FRET peptide cleavage, 3 h; AID 743256; 2,900 compounds, 47% hits; shares compounds with ADAM17 inh; inhibition, % at 6.95 µM;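 active = mean inhibition over the triplicate runs exceeds the activity threshold set in the earlier primary screen, cut at about 20% in these data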;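 note: 0% = DMSO wells and 100% = marimastat wells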
ADAM17 confirm – confirmation of inhibitors of human ADAM17; shares compounds with ADAM17 inh; recombinant ADAM17, EDANS/DABCYL QFRET peptide cleavage; inhibition, % at 6.95 µM; 2,900 compounds, 65% hits; AID 743257;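 active = mean inhibition across replicates above the hit cutoff set in the primary screen, cut at about 8.5% in these data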;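 note: 0% = DMSO wells and 100% = marimastat wells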
Active calls of the source: *; . = no result given. Sampled rows, rich in hits. Any-hit rate of the full collection: about 2.5%.

SMILES	NR2E3 ag-1	ADAM10 inh	KLK7 zymogen act	ADAM17 inh	NR2E3 ag-2	GASC-1 inh	ADAM10 confirm	ADAM17 ctr	ADAM10 counter	ADAM17 confirm
O=C(CSc1nnc(CNC(=O)c2cccs2)o1)c1ccc(Cl)cc1	-6	8	0	0	-2	5	.	.	.	.
COc1ccc(Nc2nc(N)nc(CSC(=S)N3CCN(c4ccccc4)CC3)n2)cc1	5	23*	-1	12*	1	-1	7	3	26*	14*
Cc1nc(-c2ccc(F)cc2)c(CC(=O)N(C)CC(=O)Nc2ccc(Cl)c(C(F)(F)F)c2)s1	-21	32*	-1	19*	.	.	1	1	25*	14*
O=[N+]([O-])c1cccnc1N1CCC(c2cc(-c3cccc(C(F)(F)F)c3)n[nH]2)CC1	27	20*	0	11*	1	19	15	3	48*	19*
O=S(=O)(c1c(F)cccc1F)N(CCc1ccc(F)cc1)C[C@@H](O)COCc1ccccc1	10	27*	0	15*	.	.	7	1	39*	19*
CCc1ccc(C2c3[nH]c4ccccc4c3CCN2C(=O)c2cc(C)nn2C)cc1 (stereo not drawn)	-23	23*	0	13*	1	-1	7	3	16	10*
CCCCNS(=O)(=O)c1ccc2nc(SCC(=O)Nc3cccc(F)c3)[nH]c2c1	2	15	0	8	0	-6	.	.	.	.
Cc1cc2c(cc1S(=O)(=O)N1CCN(c3cccc(C(F)(F)F)c3)CC1)OCC(=O)N2	-26	-1	0	2	2	-7	.	.	.	.
C=CC[C@@H](CC(=O)N(CCO)Cc1ccccc1)C(=O)N[C@@H](COC(=O)[C@@H](CC=C)CC(=O)OC(C)(C)C)Cc1c[nH]c2ccccc12	6	45*	0	22*	.	-6	7	1	41*	21*
Cc1cc(=O)[nH]n(CCO)c1=O	-3	-6	-1	0	1	-16	.	.	.	.
NC(=O)C1=C[C@H](C2CCCCC2)C[C@H](OCc2ccc(CO)cc2)O1	-126	20*	0	8.9*	2	2	-2	0	-4	4
O=C(O)c1ccc(NC2=C/C(=N/S(=O)(=O)c3cccs3)c3ccccc3C2=O)cc1	-2	-5	0	-2	.	.	.	.	.	.
COc1ccc(NC(=O)C2Cc3c(-c4ccc(Cl)cc4)ccnc3O2)cn1 (stereo not drawn)	-45	7	0	2	.	.	.	.	.	.
O=C(NCCc1c[nH]c2ccccc12)[C@H](Cc1c[nH]c2ccccc12)NC1(C(=O)NC2CCCCC2)CCCCCCC1	.	3	.	2	.	.	.	.	.	.
CCc1ccc2c(CN3CCN(S(=O)(=O)c4ccc5c(c4)OCCO5)CC3)cc(=O)oc2c1	-14	11	0	-3	4	7	.	.	.	.
c1coc(-c2ccnc3nc(-n4cccc4)nn23)c1	3	-102	0	-40	-2	-24	.	.	.	.
O=[N+]([O-])c1cccnc1N1CCC(c2cc(-c3ccc(Cl)cc3Cl)n[nH]2)CC1	46	30*	0	11*	1	-17	8	2	31*	17*
COc1ccc(OC)c(-c2csc(NC(=O)CSc3ccc([N+](=O)[O-])cc3)n2)c1	2	23*	0	11*	3	14	6	2	29*	13*
COc1ccc(C#Cc2cccc(-c3nc(C(=O)NCCCN4CCOCC4)cc4c3[C@H](CCO)N(S(=O)C(C)(C)C)C4)c2)cc1OC (stereo partly drawn)	-29	-10	2	0	.	.	.	.	.	.
CCN(CC)CCSc1nc2c([nH]1)c(=S)n(C)c(=O)n2C	-40	-225	5	-47	.	.	.	.	.	.
COC(=O)[C@]12C[C@H](CC(=O)N3CCSCC3)C(=O)N(CCC3=CCCCC3)C1=C[C@H](C(C)C)O[C@@H]2C1CC1	.	14	0	5	.	.	.	.	.	.
COc1ccc(OCc2nc(C#N)c(N3CCN(c4ccc(OC)cc4)CC3)o2)cc1	-15	29*	2	16*	.	-7	5	2	12	4
O=C(N=c1ccn(-c2nc3ccccc3nc2NS(=O)(=O)c2ccc(Cl)cc2)cc1)c1ccccc1Cl	.	.	.	.	2	-1	.	.	.	.
COc1ccc(OC(F)(F)F)cc1CC1(C)C(=O)Nc2ccc(S(=O)(=O)NC3CCCCC3)cc21 (stereo not drawn)	15	23*	0	10*	.	.	0	1	40*	18*
C=CC[C@@H](CC(=O)N[C@@H](CO)Cc1ccccc1)C(=O)N[C@H](COC(=O)[C@@H](CC=C)CC(=O)OC(C)(C)C)Cc1c[nH]c2ccccc12	16	26*	1	8.7*	.	7	4	0	39*	18*
SMILES	NR2E3 ag-1	ADAM10 inh	KLK7 zymogen act	ADAM17 inh	NR2E3 ag-2	GASC-1 inh	ADAM10 confirm	ADAM17 ctr	ADAM10 counter	ADAM17 confirm
COc1ccc(C(=O)NC(=S)NNC(=O)[C@H]2C[C@@H]2c2ccccc2)cc1OC	14	32*	0	11*	2	10	3	3	-18	-1
COc1ccc(-c2csc(NC(=O)C3CC(=O)N(Cc4ccccc4)C3)n2)cc1OC (stereo not drawn)	19	-2	1	-2	-1	-6	.	.	.	.
Cc1ccccc1NC(C)C(=O)N/N=C/c1ccccc1OCc1cccc(Br)c1 (stereo not drawn)	-12	24*	-1	9.7*	-2	-20	17	6	16	14*
Cc1cc(C(=O)OCC(=O)Nc2cccc(S(N)(=O)=O)c2)c2ccccc2n1	-29	-14	-1	-6	0	1	.	.	.	.
N#Cc1ccc(OCC(=O)N/N=C/C2CC=CCC2)cc1 (stereo not drawn)	-24	-8	0	-1	0	-9	.	.	.	.
CCCOc1ccc(NC(=O)CC2C(=O)N(Cc3ccccc3)C(=S)N2Cc2cccs2)cc1 (stereo not drawn)	-14	26*	0	13*	-2	16	11	5	30*	16*
COc1ccc(Cn2ccc3ccc(-c4ccc5ccn(C(=O)c6ccccc6OC)c5c4)cc32)cc1	.	-20	-2	0	.	.	.	.	.	.
Cc1ccc(NC(=O)NC2CC(=O)N(c3ccc4c(c3)OCCO4)C2)c(C)c1 (stereo not drawn)	32	-9	0	-3	3	64	.	.	.	.
